{
  "source": "ChEMBL document CHEMBL5715946",
  "about": "(Chem Biol, 2010)",
  "key": {"Cardiac muscle cell": {"system": "Cardiac muscle cell", "test": "Cytoprotective activity against serum deprivation-induced neonatal Wistar rat cardiomyocyte death assessed as increase in cell viability measured after 4 days by WST-8 assay", "type": "functional", "how_it_was_run": "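Primary neonatal rat cardiomyocytes were isolated by proteinase digestion, with preplating to remove adherent non-myocytes. Death was induced by serum deprivation at low density (3×10^5 cells/ml) for 4 days with compound present. Viability was read by WST-8. MEC1.5 is the concentration giving a 50% rise in viability. n = 3.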"}, "[1]": {"molecular_target": "T1, Glutathione S-transferase alpha-1 (Rattus norvegicus) (UniProt P00502)", "T1 sequence (whole entry)": "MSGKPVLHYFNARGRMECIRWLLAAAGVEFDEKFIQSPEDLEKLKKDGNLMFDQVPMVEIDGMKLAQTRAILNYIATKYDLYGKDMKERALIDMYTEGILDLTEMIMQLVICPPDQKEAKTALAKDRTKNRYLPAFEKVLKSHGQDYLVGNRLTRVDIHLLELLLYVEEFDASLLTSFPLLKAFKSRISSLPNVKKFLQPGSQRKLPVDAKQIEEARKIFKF", "test": "Binding affinity to rat N-terminal 6His-tagged truncated GST Ya expressed in Escherichia coli BL21 (DE3) at 400 nM incubated for 6 hrs using labelled compound by scintillation proximity assay", "how_it_was_run": "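Scintillation proximity assay: 6His-tagged protein (hMIF, rat GST Ya or rat VILIP3) captured on copper His-tag SPA beads with [3H]-BTZO-1; emitted light counted on a microplate scintillation counter. Mean of n = 2.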"}, "[2]": {"test": "Upregulation of glutathione S-transferase Y(b) subunit gene expression in serum-deprived neonatal Wistar rat cardiomyocyte at 0.37 uM incubated for 21 hrs by microarray analysis relative to control", "type": "functional, Cardiac muscle cell", "how_it_was_run": "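Primary neonatal rat cardiomyocytes, isolated by proteinase digestion with preplating to deplete nonmyocytes, cultured in serum-free medium with or without 0.37 μM compound for 21 hr. Total RNA was recovered and global expression profiled on an Affymetrix GeneChip rat genome U34A array (about 7000 known genes). Change is relative to untreated cells.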"}, "[3]": {"molecular_target": "T2, Macrophage migration inhibitory factor (Homo sapiens) (UniProt P14174)", "T2 sequence (whole entry)": "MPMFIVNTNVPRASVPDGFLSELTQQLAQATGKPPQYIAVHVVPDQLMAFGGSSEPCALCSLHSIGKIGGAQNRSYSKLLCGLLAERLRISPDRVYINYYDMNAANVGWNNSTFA", "test": "Binding affinity to BTZO-12 sensor chip immobilized recombinant human N-terminal His-tagged MIF expressed in Escherichia coli BL21 (DE3) by SPR analysis", "how_it_was_run": "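Sensor chip carrying immobilized BTZO-12; MIF (wild type or point mutants) passed over it and specific binding monitored by surface plasmon resonance.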"}, "[4]": {"system": "Antioxidant response element", "test": "Induction of ARE-mediated GST Ya mRNA expression in MIF siRNA transfected rat H9c2 cells at 3 uM measured after 24 hrs by RT-qPCR analysis", "type": "cell-based", "how_it_was_run": "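H9c2 cells transfected with MIF siRNA or control siRNA (100 nM, Oligofectamine), then treated with 3 μM compound with or without 0.8 μM rMIF for 24 hr. GST Ya and HO-1 mRNA by real-time qPCR; mean ± SD, n = 3. MIF effect on drug efficacy tested by Aspin-Welch test.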"}, "[5]": {"test": "Upregulation of Fischer 344 GST Yc subunit gene expression in serum-deprived neonatal Wistar rat cardiomyocyte at 0.37 uM incubated for 21 hrs by microarray analysis relative to control", "type": "functional, Cardiac muscle cell", "how_it_was_run": "(§1)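 Primary neonatal rat cardiomyocytes cultured with or without 0.37 μM compound in serum-free medium for 21 hr. Total RNA profiled on the rat genome U34A GeneChip array (about 7000 known genes).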"}, "[6]": {"test": "Upregulation of bilirubin-specific UDP glucuronosyltransferase gene expression in serum-deprived neonatal Wistar rat cardiomyocyte at 0.37 uM incubated for 21 hrs by microarray analysis relative to control", "type": "functional, Cardiac muscle cell", "how_it_was_run": "as §1"}},
  "note": "Active and inactive are the calls of the source. No cut-off for these calls is given here.",
  "data": [
    {"smiles": "O=c1nc(-c2ccccn2)sc2ccccc12", "note": "[BTZO-1]", "values": [
      {"measurement": "MEC1.5", "setting": "Cardiac muscle cell; time 4 day", "value": 16, "unit": "nM"},
      {"measurement": "Activity", "setting": "Cardiac muscle cell; time 4.0 day", "value": "Dose-Dependent Effect"},
      {"measurement": "Activity", "setting": "[1]", "value": "inactive"},
      {"measurement": "fold change (FC)", "setting": "[2]", "value": 2.5},
      {"measurement": "Activity", "setting": "[3]", "value": "Active"},
      {"measurement": "Activity", "setting": "[4]", "value": "inactive"},
      {"measurement": "fold change (FC)", "setting": "[5]", "value": 2.3},
      {"measurement": "fold change (FC)", "setting": "[6]", "value": 5.2}
    ]}
  ]
}
